Experimental data reported in ChEMBL document CHEMBL1151705, “Novel azalides derived from 16-membered macrolides. Part II: Isolation of the linear 9-formylcarboxylic acid and its sequential macrocyclization with an amino alcohol or an azidoamine” (2008).
In brackets after ≈: the same amount, converted by molar mass.

Key:
Type in all cases: functional
Streptococcus pneumoniae [1] = experiment: Antimicrobial activity against drug-susceptible Streptococcus pneumoniae DP1 Type1 after 20 hrs by agar dilution method; settings: Streptococcus pneumoniae, 20 h; read-out: MIC
Procedure, shortened: (§1)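 Streptococci, H. influenzae and M. catarrhalis were precultured on blood agar plates. Suspensions of about 10⁶ CFU/ml were inoculated onto sensitivity disk agar supplemented with 5% horse blood and incubated at 37 °C for 20 h. MIC was read as the lowest drug concentration with no visible growth.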

Haemophilus influenzae [2] = experiment: Antimicrobial activity against drug-susceptible Haemophilus influenzae 1 after 20 hrs by agar dilution method; settings: Haemophilus influenzae, 20 h; read-out: MIC; procedure, shortened: as §1
Staphylococcus aureus [3] = experiment: Antimicrobial activity against drug-susceptible Staphylococcus aureus 2 after 20 hrs by agar dilution method; settings: Staphylococcus aureus, 20 h; read-out: MIC
Procedure, shortened: (§2)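 Agar dilution MIC. S. aureus seed culture was grown in sensitivity test broth. Cell suspension (about 10⁶ CFU/ml) was inoculated onto sensitivity disk agar with 5% horse blood and incubated at 37 °C for 20 h. MIC was the lowest drug concentration that prevented visible growth.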

Staphylococcus aureus [4] = experiment: Antimicrobial activity against Staphylococcus aureus 6 expressing inducible ermB after 20 hrs by agar dilution method; procedure, shortened: as §2
Streptococcus pyogenes [5] = experiment: Antimicrobial activity against Streptococcus pyogenes 3 expressing mefA after 20 hrs by agar dilution method; settings: Streptococcus pyogenes, 20 h; read-out: MIC; procedure, shortened: as §1
Haemophilus influenzae [6] = experiment: Antimicrobial activity against drug-susceptible Haemophilus influenzae 3 after 20 hrs by agar dilution method; settings: Haemophilus influenzae, 20 h; read-out: MIC; procedure, shortened: as §1
Haemophilus influenzae [7] = experiment: Antimicrobial activity against drug-susceptible Haemophilus influenzae 2 after 20 hrs by agar dilution method; settings: Haemophilus influenzae, 20 h; read-out: MIC; procedure, shortened: as §1
Moraxella catarrhalis [8] = experiment: Antimicrobial activity against drug-susceptible Moraxella catarrhalis 1 after 20 hrs by agar dilution method; settings: Moraxella catarrhalis, 20 h; read-out: MIC; procedure, shortened: as §1
Streptococcus pneumoniae [9] = experiment: Antimicrobial activity against Streptococcus pneumoniae 6 constitutively expressing ermB after 20 hrs by agar dilution method; settings: Streptococcus pneumoniae, 20 h; read-out: MIC; procedure, shortened: as §1
Streptococcus pneumoniae [10] = experiment: Antimicrobial activity against Streptococcus pneumoniae 7 expressing inducible ermB after 20 hrs by agar dilution method; settings: Streptococcus pneumoniae, 20 h; read-out: MIC; procedure, shortened: as §1
Streptococcus pneumoniae [11] = experiment: Antimicrobial activity against drug-susceptible Streptococcus pneumoniae 3 after 20 hrs by agar dilution method; settings: Streptococcus pneumoniae, 20 h; read-out: MIC; procedure, shortened: as §1
Streptococcus pneumoniae [12] = experiment: Antimicrobial activity against drug-susceptible Streptococcus pneumoniae 2 after 20 hrs by agar dilution method; settings: Streptococcus pneumoniae, 20 h; read-out: MIC; procedure, shortened: as §1
Haemophilus influenzae [13] = experiment: Antimicrobial activity against drug-susceptible Haemophilus influenzae 4 after 20 hrs by agar dilution method; settings: Haemophilus influenzae, 20 h; read-out: MIC; procedure, shortened: as §1
Streptococcus pneumoniae [14] = experiment: Antimicrobial activity against Streptococcus pneumoniae 9 expressing mefA after 20 hrs by agar dilution method; settings: Streptococcus pneumoniae, 20 h; read-out: MIC; procedure, shortened: as §1
Streptococcus pneumoniae [15] = experiment: Antimicrobial activity against Streptococcus pneumoniae 8 expressing inducible ermB after 20 hrs by agar dilution method; settings: Streptococcus pneumoniae, 20 h; read-out: MIC; procedure, shortened: as §1
Staphylococcus aureus [16] = experiment: Antimicrobial activity against Staphylococcus aureus 4 constitutively expressing ermA after 20 hrs by agar dilution method; procedure, shortened: as §2
Moraxella catarrhalis [17] = experiment: Antimicrobial activity against drug-susceptible Moraxella catarrhalis 2 after 20 hrs by agar dilution method; settings: Moraxella catarrhalis, 20 h; read-out: MIC; procedure, shortened: as §1
Staphylococcus aureus [18] = experiment: Antimicrobial activity against Staphylococcus aureus 5 expressing inducible ermB after 20 hrs by agar dilution method; settings: Staphylococcus aureus, 20 h; read-out: MIC; procedure, shortened: as §2
Streptococcus pneumoniae [19] = experiment: Antimicrobial activity against Streptococcus pneumoniae 4 constitutively expressing ermB after 20 hrs by agar dilution method; settings: Streptococcus pneumoniae, 20 h; read-out: MIC; procedure, shortened: as §1
Streptococcus pneumoniae [20] = experiment: Antimicrobial activity against Streptococcus pneumoniae 10 expressing mefA after 20 hrs by agar dilution method; settings: Streptococcus pneumoniae, 20 h; read-out: MIC; procedure, shortened: as §1
Streptococcus pneumoniae [21] = experiment: Antimicrobial activity against Streptococcus pneumoniae 5 constitutively expressing ermB/mefA after 20 hrs by agar dilution method; settings: Streptococcus pneumoniae, 20 h; read-out: MIC; procedure, shortened: as §1
Streptococcus pyogenes [22] = experiment: Antimicrobial activity against Streptococcus pyogenes 2 constitutively expressing ermB after 20 hrs by agar dilution method; procedure, shortened: as §1
Staphylococcus aureus [23] = experiment: Antimicrobial activity against drug-susceptible Staphylococcus aureus 3 after 20 hrs by agar dilution method; settings: Staphylococcus aureus, 20 h; read-out: MIC; procedure, shortened: as §2
Staphylococcus aureus [24] = experiment: Antimicrobial activity against drug-susceptible Staphylococcus aureus 209P JC-1 after 20 hrs by agar dilution method; settings: Staphylococcus aureus, 209P, 20 h; read-out: MIC; procedure, shortened: as §2
Streptococcus pyogenes [25] = experiment: Antimicrobial activity against drug-susceptible Streptococcus pyogenes 1 after 20 hrs by agar dilution method; settings: Streptococcus pyogenes, 20 h; read-out: MIC; procedure, shortened: as §1

MIC (Streptococcus pneumoniae [1]) [µg/mL]	MIC (Haemophilus influenzae [2]) [µg/mL]	MIC (Staphylococcus aureus [3]) [µg/mL]	MIC (Staphylococcus aureus [4]) [µg/mL]	MIC (Streptococcus pyogenes [5]) [µg/mL]	MIC (Haemophilus influenzae [6]) [µg/mL]	MIC (Haemophilus influenzae [7]) [µg/mL]	MIC (Moraxella catarrhalis [8]) [µg/mL]	MIC (Streptococcus pneumoniae [9]) [µg/mL]	MIC (Streptococcus pneumoniae [10]) [µg/mL]	MIC (Streptococcus pneumoniae [11]) [µg/mL]	MIC (Streptococcus pneumoniae [12]) [µg/mL]	MIC (Haemophilus influenzae [13]) [µg/mL]	MIC (Streptococcus pneumoniae [14]) [µg/mL]	MIC (Streptococcus pneumoniae [15]) [µg/mL]	MIC (Staphylococcus aureus [16]) [µg/mL]	MIC (Moraxella catarrhalis [17]) [µg/mL]	MIC (Staphylococcus aureus [18]) [µg/mL]	MIC (Streptococcus pneumoniae [19]) [µg/mL]	MIC (Streptococcus pneumoniae [20]) [µg/mL]	SMILES	also measured
0.015 (≈ 0.016 µM)	32 (≈ 34.2 µM)	1 (≈ 1.07 µM)	0.5 (≈ 0.534 µM)	0.5 (≈ 0.534 µM)	8 (≈ 8.55 µM)	2 (≈ 2.14 µM)	1 (≈ 1.07 µM)	> 128	32 (≈ 34.2 µM)	0.03 (≈ 0.032 µM)	0.03 (≈ 0.032 µM)	16 (≈ 17.1 µM)	0.03 (≈ 0.032 µM)	32 (≈ 34.2 µM)	> 128	1 (≈ 1.07 µM)	0.25 (≈ 0.267 µM)	> 128	0.03 (≈ 0.032 µM)	CCOC(=O)[C@H]1[C@H](C)O[C@@H](O[C@H]2[C@H](N(C)C)[C@@H](O)[C@H](O[C@H]3[C@@H](CC=O)C[C@@H](C)[C@@H](O)CN(C)CCC[C@H](C/C=C/c4cccnc4)OC(=O)C[C@@H](OC(=O)CC)[C@@H]3OC)O[C@@H]2C)C[C@@]1(C)O	MIC (Streptococcus pneumoniae [21]): > 128 µg/mL; MIC (Streptococcus pyogenes [22]): > 128 µg/mL; MIC (Staphylococcus aureus [23]): 0.25 µg/mL (≈ 0.267 µM); MIC (Staphylococcus aureus [24]): 0.5 µg/mL (≈ 0.534 µM); MIC (Streptococcus pyogenes [25]): 0.06 µg/mL (≈ 0.0641 µM)
0.03 (≈ 0.0304 µM)	32 (≈ 32.4 µM)	1 (≈ 1.01 µM)	0.5 (≈ 0.506 µM)	0.5 (≈ 0.506 µM)	16 (≈ 16.2 µM)	4 (≈ 4.05 µM)	2 (≈ 2.02 µM)	> 128	8 (≈ 8.1 µM)	0.06 (≈ 0.0607 µM)	0.06 (≈ 0.0607 µM)	16 (≈ 16.2 µM)	0.06 (≈ 0.0607 µM)	8 (≈ 8.1 µM)	> 128	2 (≈ 2.02 µM)	0.5 (≈ 0.506 µM)	> 128	0.06 (≈ 0.0607 µM)	CCOC(=O)[C@H]1[C@H](C)O[C@@H](O[C@H]2[C@H](N(C)C)[C@@H](O)[C@H](O[C@H]3[C@@H](CC=O)C[C@@H](C)[C@@H](O)CN(C)CCC[C@H](CCCc4ccnc5ccccc45)OC(=O)C[C@@H](OC(=O)CC)[C@@H]3OC)O[C@@H]2C)C[C@@]1(C)O	MIC (Streptococcus pneumoniae [21]): > 128 µg/mL; MIC (Streptococcus pyogenes [22]): > 128 µg/mL; MIC (Staphylococcus aureus [23]): 0.25 µg/mL (≈ 0.253 µM); MIC (Staphylococcus aureus [24]): 0.5 µg/mL (≈ 0.506 µM); MIC (Streptococcus pyogenes [25]): 0.06 µg/mL (≈ 0.0607 µM)
